Assay results from different studies.
Target: 5'-AMP-activated protein kinase catalytic subunit alpha-2 (PRKAA2, Homo sapiens, UniProt P54646)

CCN(CC)c1ccc(C2=NNC(=O)CC2C)cc1[N+](=O)[O-] (stereo not shown) gave a remaining activity of 108% (enzyme activity; inhibitor; 10 µM).
The inhibition of CN1CC(Oc2cnc(C#N)cc2-c2ccn3nc(NC(=O)C4CC4)cc3c2)C1 is reported as 3% (enzyme activity; inhibitor; 1 µM).
O=C(O)c1cc(-c2ccc(C3CCNCC3)cc2)c2ccc(-c3ccc(C(F)(F)F)cc3)cc2c1 has a remaining binding of 100% (cell-free assay; competition with immobilised ligand; 1 µM).
With Nc1ncnc2occ(-c3ccc(NC(=O)Nc4cc(C(F)(F)F)ccc4F)cc3)c12 the remaining signal was 7.6% (cell-free assay; 20 µM).
The remaining activity of CCCOc1ccc(OC)c(F)c1C(=O)c1ccc(C(=O)N[C@@H]2CNC[C@H]2NC(=O)c2ccc3[nH]ncc3c2)cc1 is reported as 51% (enzyme activity; inhibitor; 50 nM).
CC1=C(C#N)C(c2ccc3c(c2)c(NC(=O)c2ccccc2C)nn3C)C(C#N)=C(C)N1 gave a remaining binding of 99% (cell-free assay; competition with immobilised ligand; 1 µM).
With Cc1cnc(NC2CCOCC2)nc1-n1cnc(C(=O)NC(CN)c2cc(F)cc(Cl)c2)c1 (stereo not shown) the remaining activity was 31% (enzyme activity; inhibitor; radiometric; 1 µM).
O=C(O)[C@H]1[C@H](Cn2nnc3ccccc3c2=O)CC[C@@H]1C(=O)c1ccc(OCCC2CCOCC2)cc1 has a remaining binding of 100% (cell-free assay; competition with immobilised ligand; 1 µM).
The inhibition of c1ccc(CNc2nc(N3CCOc4ccccc43)nc3c2CCCC3)cc1 is reported as -6.2% (target engagement in cells; inhibitor; chemoproteomics; 20 mM).
CCCS(=O)(=O)Nc1ccc(F)c(C(=O)c2c[nH]c3ncc(-c4ccc(Cl)cc4)cc23)c1F gave an inhibition of less than 20% (enzyme activity; inhibitor; 1 µM).
For COc1cc(-c2cc(-c3ccc(N4CCNCC4)cc3)cnc2C)cc(OC)c1OC, the inhibition was 1% (enzyme activity; inhibitor; 0.1 µM).
With CC(=O)N1CCC(c2ccc(C(=O)NC3=NCCN3)cc2C(F)(F)F)CC1 the remaining binding was 100% (cell-free assay; competition with immobilised ligand; 1 µM).
With Cc1ccc(NC(=O)c2ccc(C)c(C(F)(F)F)c2)cc1C#Cc1nn(C2CCC(O)CC2)c2ncnc(N)c12 (stereo not shown) the remaining signal was 90% (cell-free assay; 10 µM).
